Active and inactive are the calls of the source. The rule behind the calls is not given here.
Key:
A-431 = assay: Cytotoxicity against human A431 cells over expressing EGFR assessed as reduction in cell viability after 72 hrs by sulforhodamine B assay; type: functional, cell-based; conditions: A-431, 72 h
Procedure, shortened: (§1)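 Cells seeded and grown 24 h, then exposed to 0.1% DMSO vehicle or 0.3125-20 μM compound for 72 h. Fixed with ice-cold 50% TCA (1 h, 4 °C), stained with 0.4% SRB 30 min at room temperature, dye solubilized in 10 mM tris base pH 10.5, OD read at 560 nm. Survival fraction = OD treated/OD vehicle; IC50 from triplicates of at least two independent experiments, mean ± SD.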

MDA-MB-361 [1] = assay: Cytotoxicity against human MDA-MB-361 cells over expressing HER2 assessed as reduction in cell viability after 72 hrs by sulforhodamine B assay; type: functional, cell-based; conditions: MDA-MB-361, 72 h; procedure, shortened: as §1
MDA-MB-361 [2] = assay: Induction of apoptosis in human MDA-MB-361 cells after 24 hrs by Annexin-V-FITC/propidium iodide staining based flow cytometry; type: functional, cell-based
SK-BR-3 = assay: Cytotoxicity against human SKBR3 cells over expressing HER2 assessed as reduction in cell viability after 72 hrs by sulforhodamine B assay; type: functional, cell-based; conditions: SK-BR-3, 72 h; procedure, shortened: as §1
NCI-H1975 [3] = assay: Cytotoxicity against human NCI-H1975 cells harboring EGFR T790M mutant assessed as reduction in cell viability after 72 hrs by sulforhodamine B assay; type: functional, cell-based; conditions: NCI-H1975, 72 h; procedure, shortened: as §1
[4] = target: T1, Epidermal growth factor receptor (Homo sapiens, UniProt P00533); assay: Inhibition of recombinant human C-terminal His-tagged/N-terminal GST-tagged EGFR (668 to 1210 residues) expressed in baculovirus infected Sf9 cells using Poly-(Glu, Tyr) as substrate measured after 45 minutes by Kinase-Glo luminescent assay
T1 sequence (P00533 whole entry, the tested form may be a part): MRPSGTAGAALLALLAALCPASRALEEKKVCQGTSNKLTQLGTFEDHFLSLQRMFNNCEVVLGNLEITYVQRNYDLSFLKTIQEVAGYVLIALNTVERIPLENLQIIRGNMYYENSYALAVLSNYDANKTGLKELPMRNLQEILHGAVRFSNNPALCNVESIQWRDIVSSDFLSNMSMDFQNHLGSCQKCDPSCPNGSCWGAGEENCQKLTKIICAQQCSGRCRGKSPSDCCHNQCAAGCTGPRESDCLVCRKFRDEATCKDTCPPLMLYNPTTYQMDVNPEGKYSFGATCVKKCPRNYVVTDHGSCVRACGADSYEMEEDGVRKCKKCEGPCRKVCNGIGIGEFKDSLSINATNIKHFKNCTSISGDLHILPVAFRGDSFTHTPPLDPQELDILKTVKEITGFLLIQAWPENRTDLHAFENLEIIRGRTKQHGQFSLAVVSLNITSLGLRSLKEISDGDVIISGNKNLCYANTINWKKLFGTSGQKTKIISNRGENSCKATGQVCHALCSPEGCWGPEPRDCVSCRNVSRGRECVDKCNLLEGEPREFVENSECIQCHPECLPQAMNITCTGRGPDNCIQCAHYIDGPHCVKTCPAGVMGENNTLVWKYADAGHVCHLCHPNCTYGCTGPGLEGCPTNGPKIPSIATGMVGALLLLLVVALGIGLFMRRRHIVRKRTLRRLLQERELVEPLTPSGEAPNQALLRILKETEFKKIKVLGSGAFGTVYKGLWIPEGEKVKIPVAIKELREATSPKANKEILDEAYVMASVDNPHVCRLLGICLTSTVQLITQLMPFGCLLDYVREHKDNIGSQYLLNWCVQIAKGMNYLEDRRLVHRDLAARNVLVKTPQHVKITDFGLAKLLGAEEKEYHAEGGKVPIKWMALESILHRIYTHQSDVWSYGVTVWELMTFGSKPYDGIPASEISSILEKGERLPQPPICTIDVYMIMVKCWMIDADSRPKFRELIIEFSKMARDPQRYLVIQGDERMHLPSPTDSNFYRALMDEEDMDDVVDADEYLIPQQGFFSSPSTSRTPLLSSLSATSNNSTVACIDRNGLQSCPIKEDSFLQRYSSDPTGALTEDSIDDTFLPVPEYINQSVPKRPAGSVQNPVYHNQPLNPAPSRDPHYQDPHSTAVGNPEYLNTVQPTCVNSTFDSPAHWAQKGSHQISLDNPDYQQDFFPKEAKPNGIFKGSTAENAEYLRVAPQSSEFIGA

[5] = target: T2, Receptor tyrosine-protein kinase erbB-2 (Homo sapiens, UniProt P04626); assay: Inhibition of recombinant human N-terminal GST-tagged HER2 (679 to 1255 residues) expressed in baculovirus infected Sf9 cells using Poly-(Glu, Tyr) as substrate measured after 45 minutes by Kinase-Glo luminescent assay
T2 sequence (P04626 whole entry, the tested form may be a part): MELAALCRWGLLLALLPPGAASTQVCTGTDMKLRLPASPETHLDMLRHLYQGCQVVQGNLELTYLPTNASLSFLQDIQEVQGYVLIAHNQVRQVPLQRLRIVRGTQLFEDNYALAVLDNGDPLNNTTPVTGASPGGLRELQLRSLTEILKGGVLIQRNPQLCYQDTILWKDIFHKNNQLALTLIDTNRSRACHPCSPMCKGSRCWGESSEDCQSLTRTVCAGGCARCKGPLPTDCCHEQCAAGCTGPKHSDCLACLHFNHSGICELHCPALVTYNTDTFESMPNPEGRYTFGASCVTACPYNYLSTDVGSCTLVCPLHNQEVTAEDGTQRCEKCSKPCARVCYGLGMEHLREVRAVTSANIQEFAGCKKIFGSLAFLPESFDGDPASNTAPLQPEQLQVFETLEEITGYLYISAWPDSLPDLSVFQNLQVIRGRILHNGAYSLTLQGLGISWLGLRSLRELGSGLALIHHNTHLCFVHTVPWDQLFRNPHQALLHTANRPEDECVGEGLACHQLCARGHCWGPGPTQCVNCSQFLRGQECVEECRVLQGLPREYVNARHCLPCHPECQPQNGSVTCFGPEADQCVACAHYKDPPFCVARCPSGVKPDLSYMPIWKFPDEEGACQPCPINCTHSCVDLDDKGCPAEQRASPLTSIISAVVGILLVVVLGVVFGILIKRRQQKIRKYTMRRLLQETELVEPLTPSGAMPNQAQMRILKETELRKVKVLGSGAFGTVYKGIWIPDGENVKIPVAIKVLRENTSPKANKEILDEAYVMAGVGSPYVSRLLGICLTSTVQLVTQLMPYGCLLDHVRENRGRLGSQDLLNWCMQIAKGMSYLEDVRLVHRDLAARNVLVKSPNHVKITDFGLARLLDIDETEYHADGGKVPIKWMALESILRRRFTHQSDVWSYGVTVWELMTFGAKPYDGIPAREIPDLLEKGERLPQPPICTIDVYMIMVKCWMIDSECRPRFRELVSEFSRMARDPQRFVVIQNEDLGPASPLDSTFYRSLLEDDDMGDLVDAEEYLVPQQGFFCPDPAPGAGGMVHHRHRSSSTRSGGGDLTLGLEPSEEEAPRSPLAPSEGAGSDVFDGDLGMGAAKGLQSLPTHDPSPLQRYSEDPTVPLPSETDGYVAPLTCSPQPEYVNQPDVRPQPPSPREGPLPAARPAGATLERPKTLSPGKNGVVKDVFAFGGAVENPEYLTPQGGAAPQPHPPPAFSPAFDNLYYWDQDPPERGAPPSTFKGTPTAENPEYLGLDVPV

[6] = target: T1, Epidermal growth factor receptor; assay: Inhibition of EGF-induced EGFR phosphorylation at Y1068 residues in EGFR over-expressing human A431 cells pretreated for 3 hrs followed by EGF-stimulation and measured after 10 mins by Western blot analysis
Procedure, shortened: (§2)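 Overnight serum-starved A431 cells given indicated concentrations for 3 h, then 50 ng/ml EGF for 10 min. HEPES-buffer lysates resolved on 12% SDS-PAGE, transferred to nitrocellulose, blocked in 5% milk/TBST, probed with primary and HRP secondary antibodies, chemiluminescence read-out.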

[7] = target: T1, Epidermal growth factor receptor; assay: Inhibition of EGF-induced EGFR signalling in EGFR over-expressing human A431 cells assessed as reduction in AKT phosphorylation at S473 residue at 2.5 to 10 uM pretreated for 3 hrs followed by EGF-stimulation and measured after 10 mins by Western blot analysis; procedure, shortened: as §2
[8] = target: T1, Epidermal growth factor receptor; assay: Inhibition of EGF-induced EGFR signalling in EGFR over-expressing human A431 cells assessed as reduction in p70S6K phosphorylation at T389 residue at 2.5 to 10 uM pretreated for 3 hrs followed by EGF-stimulation and measured after 10 mins by Western blot analysis; procedure, shortened: as §2
[9] = target: T1, Epidermal growth factor receptor; assay: Inhibition of EGF-induced EGFR signalling in EGFR over-expressing human A431 cells assessed as reduction in ribosomal S6 phosphorylation at S235/236 residue at 2.5 to 10 uM pretreated for 3 hrs followed by EGF-stimulation and measured after 10 mins by Western blot analysis; procedure, shortened: as §2
NCI-H1975 [10] = assay: Induction of apoptosis in human NCI-H1975 cells harboring EGFR T790M mutant assessed as increase in apoptotic cells at 2.5 to 10 uM after 72 hrs by Annexin-V-FITC/propidium iodide staining based flow cytometry; type: functional, cell-based
NCI-H1975 [11] = assay: Induction of apoptosis in human NCI-H1975 cells harboring EGFR T790M mutant assessed as increase in necrotic cells at 2.5 to 10 uM after 72 hrs by Annexin-V-FITC/propidium iodide staining based flow cytometry; type: functional, cell-based
Procedure, shortened: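 NCI-H1975 cells grown in RPMI-1640 with 2 mM L-glutamine and 10% FBS, exposed 72 h to indicated concentrations. Harvested, ethanol-fixed on ice, PI-stained overnight at 4 °C. Flow cytometry on 20 000 cells/sample gave percent live, early apoptotic and late apoptotic/necrotic cells.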

[12] = system: Epidermal growth factor receptor (Homo sapiens), P00533 [T790M]; assay: Inhibition of EGFR T790M mutant in human NCI-H1975 cells assessed as reduction in AKT phosphorylation at S473 residue after 72 hrs by Western blot analysis; type: cell-based
Epidermal growth factor receptor (Homo sapiens), P00533 [T790M], sequence (P00533 whole entry T790M): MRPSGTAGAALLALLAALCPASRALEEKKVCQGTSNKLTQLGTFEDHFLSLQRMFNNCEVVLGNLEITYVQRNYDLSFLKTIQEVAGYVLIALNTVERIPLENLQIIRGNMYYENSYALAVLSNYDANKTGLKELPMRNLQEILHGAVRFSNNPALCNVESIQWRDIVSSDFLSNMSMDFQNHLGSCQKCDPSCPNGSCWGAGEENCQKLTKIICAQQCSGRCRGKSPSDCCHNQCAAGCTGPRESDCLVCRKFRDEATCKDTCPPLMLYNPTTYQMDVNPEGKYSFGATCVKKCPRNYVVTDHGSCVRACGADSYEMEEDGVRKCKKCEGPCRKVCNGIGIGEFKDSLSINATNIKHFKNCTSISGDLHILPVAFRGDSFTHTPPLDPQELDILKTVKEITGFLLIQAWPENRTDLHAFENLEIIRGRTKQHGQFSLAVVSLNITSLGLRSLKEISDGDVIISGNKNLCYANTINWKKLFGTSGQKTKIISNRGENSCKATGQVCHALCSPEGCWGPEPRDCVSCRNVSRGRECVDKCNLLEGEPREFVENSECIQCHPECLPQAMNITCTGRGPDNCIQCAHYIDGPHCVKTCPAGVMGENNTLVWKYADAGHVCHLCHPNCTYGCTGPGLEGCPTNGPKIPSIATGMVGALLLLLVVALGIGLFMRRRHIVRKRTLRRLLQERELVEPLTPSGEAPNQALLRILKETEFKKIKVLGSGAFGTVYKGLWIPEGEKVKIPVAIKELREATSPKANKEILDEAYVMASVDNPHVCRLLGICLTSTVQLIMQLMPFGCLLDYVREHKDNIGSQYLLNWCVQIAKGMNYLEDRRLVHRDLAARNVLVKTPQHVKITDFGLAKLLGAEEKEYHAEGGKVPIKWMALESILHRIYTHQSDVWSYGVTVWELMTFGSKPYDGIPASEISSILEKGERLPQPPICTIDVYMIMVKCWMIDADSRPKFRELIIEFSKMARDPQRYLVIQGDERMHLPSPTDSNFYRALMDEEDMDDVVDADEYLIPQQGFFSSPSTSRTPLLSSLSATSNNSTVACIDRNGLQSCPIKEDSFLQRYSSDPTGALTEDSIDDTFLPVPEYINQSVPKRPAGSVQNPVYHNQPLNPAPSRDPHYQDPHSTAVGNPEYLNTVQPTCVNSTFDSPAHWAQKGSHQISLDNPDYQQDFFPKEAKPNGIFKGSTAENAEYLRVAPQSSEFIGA
Procedure, shortened: (§3)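 Unstimulated NCI-H1975 cells exposed to indicated concentrations for 72 h. Lysates in HEPES buffer run on 12% SDS-PAGE, blotted to nitrocellulose and probed for AKT/S6K/S6 signalling with chemiluminescent detection; β-actin loading control.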

[13] = system: Epidermal growth factor receptor (Homo sapiens), P00533 [T790M]; assay: Inhibition of EGFR T790M mutant in human NCI-H1975 cells assessed as reduction in p70S6K phosphorylation at T389 residue after 72 hrs by Western blot analysis; type: cell-based; procedure, shortened: as §3
[14] = system: Epidermal growth factor receptor (Homo sapiens), P00533 [T790M]; assay: Inhibition of EGFR T790M mutant in human NCI-H1975 cells assessed as reduction in ribosomal S6 phosphorylation at S235/236 residue after 72 hrs by Western blot analysis; type: cell-based; procedure, shortened: as §3
[15] = system: Epidermal growth factor receptor (Homo sapiens), P00533 [T790M]; assay: Inhibition of EGF-induced EGFR T790M mutant phosphorylation in human NCI-H1975 cells at 2.5 to 10 uM pretreated for 2.5 hrs followed by EGF-stimulation and measured after 10 mins by Western blot analysis; type: cell-based
Procedure, shortened: (§4)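 Serum-starved overnight NCI-H1975 cells preincubated 2.5 h with compound, then stimulated with 50 ng/ml EGF for 10 min. Lysed in HEPES buffer, protein quantified, 12% SDS-PAGE, nitrocellulose transfer, milk blocking, HRP secondary, chemiluminescent detection.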

[16] = system: Epidermal growth factor receptor (Homo sapiens), P00533 [T790M]; assay: Inhibition of EGF-induced EGFR T790M mutant in human NCI-H1975 cells assessed as reduction in AKT phosphorylation at S473 residue at 2.5 to 10 uM pretreated for 2.5 hrs followed by EGF-stimulation and measured after 10 mins by Western blot analysis; type: cell-based; procedure, shortened: as §4
[17] = system: Epidermal growth factor receptor (Homo sapiens), P00533 [T790M]; assay: Inhibition of EGF-induced EGFR T790M mutant in human NCI-H1975 cells assessed as reduction in p70S6K phosphorylation at T389 residue at 2.5 to 10 uM pretreated for 2.5 hrs followed by EGF-stimulation and measured after 10 mins by Western blot analysis; type: cell-based; procedure, shortened: as §4
[18] = system: Epidermal growth factor receptor (Homo sapiens), P00533 [T790M]; assay: Inhibition of EGF-induced EGFR T790M mutant in human NCI-H1975 cells assessed as reduction in ribosomal S6 phosphorylation at S235/236 residue at 2.5 to 10 uM pretreated for 2.5 hrs followed by EGF-stimulation and measured after 10 mins by Western blot analysis; type: cell-based; procedure, shortened: as §4
[19] = target: T1, Epidermal growth factor receptor; assay: Inhibition of EGF-induced EGFR signalling in EGFR over-expressing human A431 cells assessed as reduction in AKT phosphorylation at S473 residue at 5 to 20 uM pretreated for 3 hrs followed by EGF-stimulation and measured after 10 mins by Western blot analysis; procedure, shortened: as §2
[20] = target: T1, Epidermal growth factor receptor; assay: Inhibition of EGF-induced EGFR signalling in EGFR over-expressing human A431 cells assessed as reduction in p70S6K phosphorylation at T389 residue at 5 to 20 uM pretreated for 3 hrs followed by EGF-stimulation and measured after 10 mins by Western blot analysis; procedure, shortened: as §2
[21] = target: T1, Epidermal growth factor receptor; assay: Inhibition of EGF-induced EGFR signalling in EGFR over-expressing human A431 cells assessed as reduction in ribosomal S6 phosphorylation at S235/236 residue at 5 to 20 uM pretreated for 3 hrs followed by EGF-stimulation and measured after 10 mins by Western blot analysis; procedure, shortened: as §2
[22] = target: T2, Receptor tyrosine-protein kinase erbB-2; assay: Inhibition of HER2 signalling in HER2 over-expressing human SKBR3 cells assessed as reduction in AKT phosphorylation at S473 residue at 2.5 to 10 uM after 72 hrs by Western blot analysis
Procedure, shortened: (§5)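 SKBr3 cells (DMEM, 10% FBS) treated 72 h at indicated concentrations. HEPES-buffer lysates on 12% SDS-PAGE, nitrocellulose transfer, 5% milk/TBST block, immunoblotted for AKT/mTOR/S6 with HRP secondary and chemiluminescence; β-actin loading control.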

[23] = target: T2, Receptor tyrosine-protein kinase erbB-2; assay: Inhibition of HER2 signalling in HER2 over-expressing human SKBR3 cells assessed as reduction in mTOR phosphorylation at S2448 residue at 2.5 to 10 uM after 72 hrs by Western blot analysis; procedure, shortened: as §5
[24] = target: T2, Receptor tyrosine-protein kinase erbB-2; assay: Inhibition of HER2 signalling in HER2 over-expressing human SKBR3 cells assessed as reduction in S6 phosphorylation at S235/236 residue at 2.5 to 10 uM after 72 hrs by Western blot analysis; procedure, shortened: as §5

| Compound | IC50 (A-431) | IC50 (MDA-MB-361 [1]) | IC50 (SK-BR-3) | IC50 (NCI-H1975 [3]) | IC50 [4] | IC50 [5] | also measured |
| --- | --- | --- | --- | --- | --- | --- | --- |
| O=[N+]([O-])c1ccc(-c2cc3c(Nc4ccc5c(cnn5Cc5ccccc5)c4)ncnc3s2)cc1 | > 20 µM | > 20 µM |  |  |  |  |  |
| O=C(O)/C=C\C(=O)Nc1ccc(-c2cc3c(Nc4ccc(Oc5cccc(C(F)(F)F)c5)c(Cl)c4)ncnc3s2)cc1 | > 20 µM | > 20 µM |  |  |  |  |  |
| CC(C)/C=C/C(=O)Nc1ccc(-c2cc3c(Nc4ccc(Oc5cccc(C(F)(F)F)c5)c(Cl)c4)ncnc3s2)cc1 | 0.23 µM | > 20 µM |  |  |  |  |  |
| O=C(NCCN1CCOCC1)Nc1ccc(-c2cc3c(Nc4ccc(Oc5cccc(C(F)(F)F)c5)c(Cl)c4)ncnc3s2)cc1 | 1.45 µM | 3.5 µM | 4.83 µM | 4.2 µM | 0.0917 µM | 1.2 µM | Activity (MDA-MB-361 [2]): Dose-dependent effect; inhibition [6]: Dose-dependent effect; inhibition [7]: Active; inhibition [8]: Active; inhibition [9]: Active; Activity (NCI-H1975 [10]): Active; Activity (NCI-H1975 [11]): Active; inhibition [12]: Dose-dependent effect; inhibition [13]: Dose-dependent effect; inhibition [14]: Dose-dependent effect; inhibition [15]: Active; inhibition [16]: Active; inhibition [17]: Active; inhibition [18]: Active |
| O=[N+]([O-])c1ccc(-c2cc3c(Nc4ccc(Oc5cccc(C(F)(F)F)c5)c(Cl)c4)ncnc3s2)cc1 | 1.72 µM | 3.65 µM |  |  |  |  |  |
| CS(=O)(=O)CCNCc1ccc(-c2ccc3ncnc(Nc4ccc(OCc5cccc(F)c5)c(Cl)c4)c3c2)o1 | 1.69 µM | 13.7 µM | 0.17 µM | 11.5 µM |  |  |  |
| Nc1ccc(-c2cc3c(Nc4ccc(Oc5cccc(C(F)(F)F)c5)c(Cl)c4)ncnc3s2)cc1 | 11.4 µM | 5.85 µM | 6 µM | 13.9 µM | 0.0214 µM | 1.5 µM | inhibition [6]: Dose-dependent effect; inhibition [19]: Active; inhibition [20]: Active; inhibition [21]: Active |
| Nc1ccc(-c2cc3c(NCc4ccccc4)ncnc3s2)cc1 | > 20 µM | > 20 µM |  |  |  |  |  |
| O=[N+]([O-])c1ccc(-c2cc3c(NCc4ccccc4)ncnc3s2)cc1 | 4.87 µM | > 20 µM |  |  |  |  |  |
| CC(=O)Nc1ccc(-c2cc3c(Nc4ccc(Oc5cccc(C(F)(F)F)c5)c(Cl)c4)ncnc3s2)cc1 | 10.5 µM | 10.5 µM | 4.7 µM | 12.7 µM | 0.0477 µM | 0.879 µM | inhibition [22]: Active; inhibition [23]: Active; inhibition [24]: Active |
| O=C(Nc1ccc(-c2cc3c(Nc4ccc(Oc5cccc(C(F)(F)F)c5)c(Cl)c4)ncnc3s2)cc1)NC1CC1 | 2.34 µM | 3.83 µM |  |  | 0.112 µM | 37.1 µM |  |
| CS(=O)(=O)Nc1ccc(-c2cc3c(Nc4ccc(Oc5cccc(C(F)(F)F)c5)c(Cl)c4)ncnc3s2)cc1 | 5.25 µM | 9.86 µM |  |  |  | 19.2 µM |  |
| CCOC(=O)Nc1ccc(-c2cc3c(Nc4ccc(Oc5cccc(C(F)(F)F)c5)c(Cl)c4)ncnc3s2)cc1 | 17 µM | > 20 µM |  |  |  |  |  |

Source: ChEMBL document CHEMBL4270530, “Surmounting the resistance against EGFR inhibitors through the development of thieno[2,3-d]pyrimidine-based dual EGFR/HER2 inhibitors” (Eur J Med Chem, 2018)
